ROMK primary = human ROMK K+ channel modulation, primary screen | Tet-inducible ROMK, thallium flux fluorescence; actives lie on both sides | B-score at 10 µM | 130,000 tested, 2% active | AID 1918;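 active = signal ratio slope over the read window, or its plate-corrected B-score, at least 3 SD from the plate mean, either direction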;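 note: B-score of the F/F0 ratio slope over 7 to 12 s after thallium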
PKD1 kinase inh = inhibitors of human PKD1 kinase. AID 797. inhibition, % (concentration not given with the values). 200,000 tested, 0.056% active. Q15139. PKD1 kinase fluorescence polarization assay; in the data active = inhibition above about 50%
KCC2 mod = modulators of human KCC2 chloride dependent transport; KCC2 cells, thallium flux FluoZin-2 fluorescence; 190,000 tested, 2.2% active; B-score of Tl+ flux slope (higher = more flux/activation; lower = inhibition) at 10 µM;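 active = thallium flux slope and its plate-corrected score both differing from the plate sample mean at a set confidence after two filtering rounds, in either direction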;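 note: slope of fluorescence scaled to starting intensity during 10 to 20 s after thallium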
Arbovirus inh = blocks arbovirus infection; arbovirus infection cell-based antiviral screen; inhibition, % at 10 µM; 200,000 tested, 0.37% active; AID 1251; in the data active = inhibition above about 30%
Mdm2 ligase inh = inhibitors of human Mdm2 E3 ubiquitin ligase; Q00987; cell-based MDM2 ubiquitination luciferase reporter, 2 h; 0 = plate control, 100 = twice control, blank-subtracted; signal enhancement, % at 5 µM; 210,000 tested, 0.11% active;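 active = signal enhancement of 30% or more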;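 note: luminescence tracks abundance of the self-degrading MDM2-luciferase fusion protein; higher signal means inhibition of MDM2 E3 ligase activity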
Target sequence (Q00987 whole entry, looked up, the tested form may be a part): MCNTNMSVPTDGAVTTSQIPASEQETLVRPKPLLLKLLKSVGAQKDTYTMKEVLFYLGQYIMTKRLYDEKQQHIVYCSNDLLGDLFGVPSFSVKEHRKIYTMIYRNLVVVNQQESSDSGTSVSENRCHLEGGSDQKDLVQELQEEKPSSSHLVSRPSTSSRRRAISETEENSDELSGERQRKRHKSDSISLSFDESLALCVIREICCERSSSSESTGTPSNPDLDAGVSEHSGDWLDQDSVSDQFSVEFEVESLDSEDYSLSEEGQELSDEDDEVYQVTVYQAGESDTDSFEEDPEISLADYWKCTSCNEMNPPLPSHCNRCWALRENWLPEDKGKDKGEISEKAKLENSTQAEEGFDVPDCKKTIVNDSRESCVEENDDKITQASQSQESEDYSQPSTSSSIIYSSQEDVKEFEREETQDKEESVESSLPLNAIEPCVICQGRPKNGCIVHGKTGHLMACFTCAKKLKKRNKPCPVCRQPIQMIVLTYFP
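Buffer or medium: Cells held in DMEM | Assay system: Stable mammalian line carrying autodegrading MDM2–luciferase fusion reporter | Quantity: 2000 cells/well | Times: 4 h settle plus 2 h compound, 37 °C | Doses: One concentration, 5 µM, with 0.2% DMSO | Technique: Luminescence with SteadyLite reagent, 15 min at room temperature | Benchmarks: Plate controls and plate blanks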
m-calpain inh = inhibitors of pig calpain II; purified calpain II, fluorogenic peptide substrate, 30 min; inhibition, % at 16 µM; 220,000 tested, 0.37% active;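 active = inhibition above about 50%, limit read from the data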
ROMK hit retest = human ROMK channel modulation, retest confirmation; shares compounds with ROMK primary; ROMK thallium flux, fluorescence ratio; hits give low values; normalized thallium flux (F/F0 slope) at 10 µM; 3,000 tested, 54% active; AID 1917;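 active = Flux at 10 µM at least 3 SD below or above vehicle control mean in one or both replicates; inconclusive = no clear call, values can overlap the other calls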
* marks the source's active call; other numbers are inactive results; i = inactive; ? = inconclusive; . = no result shown. Only some compounds are listed: those with a hit (about 3.7% of all), similar ones and a draw of the others.

SMILES	ROMK primary	PKD1 kinase inh	KCC2 mod	Arbovirus inh	Mdm2 ligase inh	m-calpain inh	ROMK hit retest
CC(C)NC(C)C(=O)C12CC3CC(CC(C3)C1)C2 (configuration not stated)	1.58*	-6.1	-0.251	-4.4	14.3	8.8	?
CCCC(C)n1[nH]c(=O)c2c1NC(=O)CSC2c1ccc(OC)cc1 (configuration not stated)	2.27*	-9.5	-0.102	7.1	-8.8	29.5	?
CCCCCCOc1ccc(CN2CCN(CC)CC2)cc1	-3.95*	-5.2	-0.174	0.9	-32.0	-17.2	0.0597*
COC1CC(OC2CCC3(C)C(CCC4C3CCC3(C)C(C5=CC(=O)OC5)C(OC(C)=O)CC43O)C2)OC(C)C1OC1OC(COC2OC(CO)C(O)C(O)C2O)C(O)C(O)C1O (configuration not stated)	.	.	0.62	.	-46.5	5.9	?
C=CCN1C(=O)/C(=C/c2ccc(N3CCOCC3)o2)C(=O)NC1=S	.	-13.8	0.141	-1.1	-5.3	20.5	.
CCOC(=O)C1=C(N)Oc2cc(C)oc(=O)c2C12C(=O)N1c3c(cccc32)C(C)CC1(C)C (configuration not stated)	-4.79*	-3.7	-0.568	4.4	-5.7	-30.5	0.0599*
COc1ccccc1OP(=O)(Nc1cccnc1)Oc1ccccc1OC	.	-1.8	-0.968	16.0	-18.3	16.9	0.062*
CC(NCc1ccc(Cl)c(Cl)c1)C(O)c1ccccc1 (configuration not stated)	-2.55	-1.4	0.733	21.9	-12.5	-22.0	.
CC(=NCCN1CCCCC1)c1c(O)n(-c2ccccc2)c(=O)[nH]c1=O	.	.	2.03	.	.	-21.2	.
CC1=C2C3OC(=O)C(C)C3CC[C@@]2(C)C=CC1=O (some centres not stated)	.	.	-0.000399	.	-5.0	7.5	.
CCOc1ccccc1-n1c(O)c(C=Nc2ccc(N(CC)CC)cc2)c(=O)[nH]c1=O	2.66*	-6.4	-1.6	-6.0	-9.3	-9.0	0.0798
CC(N)Cc1c[nH]c2cc3c(cc12)OCCO3 (configuration not stated)	.	1.2	1.48	-1.1	6.4	-19.6	.
COc1cccc(NP(=O)(Oc2ccc(Cl)cc2)Oc2ccc(Cl)cc2)c1	1.29	-5.8	-0.0525	-30.7	10.6	38.1	.
CCCCn1c(=O)c(C(=O)Nc2cnccn2)c(O)c2ccccc21	.	6.5	0.784	-0.5	-8.4	-26.6	.
Oc1c(Br)cc(Br)cc1CN1CCN(Cc2ccccc2)CC1	.	4.3	0.431	7.4	-3.9	-7.2	.
O=c1[nH]c(=O)n(-c2ccccc2)c(O)c1/C=C1/C(c2ccccc2)=Nc2ccccc21	-5.41*	1.4	-0.878	-14.5	9.8	-14.0	0.0546*
Cc1cccn2c(=O)c3cc(C(=O)N4CCC5(CC4)OCCO5)n(C)c3nc12	5.35*	1.6	.	-12.0	-16.9	i	0.0943
CCCC1(CCC)C(=O)NC(=Nc2ccccc2)NC1=O	.	-5.0	0.552	-10.5	.	20.5	.
Nc1nonc1C(=O)N/N=C/c1ccc([N+](=O)[O-])o1	-0.625	2.7	1.1	-7.1	-12.5	-191.5	.
CCCOP(=O)(O)c1c([N+](=O)[O-])cc(C(F)(F)F)cc1[N+](=O)[O-] (tested in a mixture with another compound)	.	-7.6	0.47	7.0	-6.9	-22.2	.
Cn1cc(C(=O)NP(=O)(N2CCOCC2)N2CCOCC2)c2ccccc21	-0.801	-2.1	-2.31	10.4	-14.3	25.1	.
CCN(CC)c1ccc(N=Cc2c(O)n(Cc3ccccc3)c(=O)[nH]c2=O)cc1	-8.27*	-2.6	-1.64	-3.6	-16.0	-22.3	0.0485*
CS(=O)(=O)N1CCN(C(=N)N[N+](=O)[O-])CC1	-2.64*	-7.3	0.405	7.7	-5.2	-28.2	0.0806
CN1CCN(c2ncnc3nc[nH]c23)CC1	-0.358	5.7	0.157	10.3	-1.6	-19.8	.
C=CCN1C(=O)NC(=O)/C(=C/c2cc3c4c(c2)CCCN4CCC3)C1=O	-4.35*	1.6	-0.268	5.5	-12.0	-32.4	0.0559*
SMILES	ROMK primary	PKD1 kinase inh	KCC2 mod	Arbovirus inh	Mdm2 ligase inh	m-calpain inh	ROMK hit retest
CN(Cc1c[nH]c2ccccc12)C1CCCCC1	-0.0863	-11.8	0.676	18.5	-15.7	-2.2	.
CCC(=NCCOc1ccc(Cl)cc1)c1c(O)n(C)c(=O)n(C)c1=O	-3.08*	-5.6	-0.241	-2.6	-8.6	1.9	0.0658*
COc1ccc(CCNCc2ccc(SC)cc2)cc1	.	0.4	0.446	6.7	7.1	-7.9	0.0619*
Cc1ccc(OCC(=O)N2CCN(CC3CC4C=CC3C4)CC2)cc1 (configuration not stated)	-2.11*	-14.1	.	3.1	9.6	18.5	0.0665*
COc1cc2c(cc1OC)[C@@H]1C(=O)c3ccc4c(c3O[C@@H]1CO2)C[C@H](C(C)C)O4	.	.	-1.56	.	-31.5	-12.8	0.0639*
CCOc1cc(CNC(C)C(O)c2ccccc2)cc(Cl)c1OCC (configuration not stated)	-2.79*	-3.0	1.6	-5.4	-1.0	8.3	0.0586*
CCN(CC)c1ccc(/C=C2\C(=O)NC(=S)N(C)C2=O)o1	-6.35*	.	-4.61	.	-6.8	3.9	0.0283*
O=c1[nH]c(=O)n(Cc2ccccc2Cl)c(O)c1/C=C1/C=CC=N1	2.6*	-1.6	0.848	-5.1	-1.2	1.5	?
CCC(=NCCN1CCCCC1)c1c(O)n(C)c(=O)n(C)c1=O	1.07	-7.8	0.731	-0.1	2.3	5.6	.
CCC(=O)N1c2ccc(S(=O)(=O)CCC(=O)N3CCC4(CC3)OCCO4)cc2CC1C (configuration not stated)	0.0909	13.7	.	5.2	3.8	-10.6	.
CCCCC1(CCCC)C(=O)NC(=Nc2cccc(C)c2)NC1=O	.	-4.6	-2.55	-15.5	-19.2	21.2	0.052*
C=CCOc1ccc(CC2C(=O)N(C)C(=O)N(C)C2=O)cc1	-0.019	-9.0	-0.12	-3.4	-6.3	i	.
CCOc1nc(NC(C)C)nc(N2CC3CC(C2)c2cccc(=O)n2C3)n1 (configuration not stated)	-0.33	-5.6	-1.94	4.2	-12.2	-23.0	.
COc1cccc(OC)c1C(=O)Nc1nc(N)n(-c2ccccc2)n1	.	-6.0	.	5.4	-7.6	-8.1	.
Cc1cc(C(=O)O)c(C)n1C1CC1	.	.	-0.0903	.	.	5.4	.
C1=C(c2c[nH]c3ccccc23)CCN(Cc2ccccc2)C1	-3.71*	-7.0	0.43	-19.3	-18.4	23.2	0.0496*
N#Cc1ccc(OCC(=O)N2CCN(Cc3ccc4c(c3)OCO4)CC2)cc1	-0.802	-2.3	0.578	2.8	-11.5	-20.4	.
CCN(CC)c1ccc(C=C2C(=O)N(C)C(=S)N(C)C2=O)o1	-1.14	-13.5	-2.97	6.5	1.4	-8.7	.

Source: PubChem BioAssay
